From PubChem
HCV NS3 hel inh: inhibitors of HCV NS3 helicase, primary screen, biochemical, Cy5 molecular beacon fluorescence | Hepatitis C virus NS3 helicase | NS3 helicase DNA unwinding | 290,000 compounds, 0.56% hits | inhibition, % at 10.9 µM;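 active = inhibition above the mean of all tested compounds plus 3 SD, set per campaign, cut at about 35% in these data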;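 also: 0% = DMSO wells and 100% = thioflavine S control wells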
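System: Hepatitis C virus NS3 helicase domain fragment enzyme | Reagent: Annealed dual-labelled DNA beacon duplex, ATP-started | Compound dosing: 10.9 µM single point, 0.8% DMSO | Incubation: 1 h reaction at 25 °C, ATP-initiated | Technique: Cy5 fluorescence | Evaluation: Percent inhibition from t60/t0 fluorescence ratio | Benchmarks: Low DMSO, high thioflavine S at 110 µM | Replication: Singlicate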
APOBEC3A inh: APOBEC3A ssDNA deaminase inhibitors, primary screen, selectivity assay for APOBEC3G inhibitor project, biochemical, FAM/TAMRA oligo cleavage fluorescence. AID 493011, 2011. inhibition, % at 20 µM. 330,000 compounds, 0.41% hits. recombinant A3A, FAM/TAMRA ssDNA deamination fluorescence;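 active = at least 40% inhibition at 20 µM here, with at most 30% in a related deaminase screen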;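 also: plate controls were A3A with DMSO for no effect and wells lacking A3A enzyme for full effect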
core dimer inh: inhibitors of HCV core protein dimerization, primary screen, biochemical, TR-FRET, high-throughput | 300,000 compounds, 0.33% hits | inhibition, % at 5 µM | AID 1899, 2009 | TR-FRET GST/Flag-core106 dimerization, 1536-well;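 active = inhibition above the mean of all tested compounds plus 3 SD, set per screening campaign, cut at about 45% in these data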
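assay system = GST-tagged and Flag-tagged HCV core protein residues 1-106 | controls = unlabelled core106 and no-GST-core106 wells | incubation = compound-protein-antibody incubation 4 h at 22.5 °C | probe or stimulus = Eu donor and XL665 acceptor anti-tag antibodies | read-out = % inhibition based on acceptor/donor emission ratio | signal = TR-FRET 671 and 617 nm emission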
A3G deaminase: APOBEC3G DNA deaminase inhibitors, primary screen, biochemical, fluorescence, single-stranded DNA substrate, uHTS; recombinant A3G, ssDNA deamination FAM/TAMRA fluorescence; inhibition, % at 20 µM; 330,000 compounds, 0.28% hits; AID 493012, 2011;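 active = inhibition of at least 40% at 20 µM, with no more than 30% in the related APOBEC3A deaminase screen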;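 also: plate controls were DMSO wells with A3G for no effect and wells lacking A3G enzyme for full effect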
ABHD5-PLIN5 inh: ABHD5-PLIN5 interaction inhibitors, primary screen, cell lysate, split luciferase complementation, luminescence | Perilipin-5 (Homo sapiens) + 1-acylglycerol-3-phosphate O-acyltransferase ABHD5 (Homo … | Split G. princeps luciferase complementation, 4 h | inhibition, % at 4 µM | 360,000 compounds, 0.78% hits;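 active = inhibition above the mean inhibition across every tested compound plus 3 SD, cut at about 22% in these data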;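 also: 0% = DMSO only wells and the 100% control is not disclosed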
Target sequence (Q00G26 whole entry, looked up): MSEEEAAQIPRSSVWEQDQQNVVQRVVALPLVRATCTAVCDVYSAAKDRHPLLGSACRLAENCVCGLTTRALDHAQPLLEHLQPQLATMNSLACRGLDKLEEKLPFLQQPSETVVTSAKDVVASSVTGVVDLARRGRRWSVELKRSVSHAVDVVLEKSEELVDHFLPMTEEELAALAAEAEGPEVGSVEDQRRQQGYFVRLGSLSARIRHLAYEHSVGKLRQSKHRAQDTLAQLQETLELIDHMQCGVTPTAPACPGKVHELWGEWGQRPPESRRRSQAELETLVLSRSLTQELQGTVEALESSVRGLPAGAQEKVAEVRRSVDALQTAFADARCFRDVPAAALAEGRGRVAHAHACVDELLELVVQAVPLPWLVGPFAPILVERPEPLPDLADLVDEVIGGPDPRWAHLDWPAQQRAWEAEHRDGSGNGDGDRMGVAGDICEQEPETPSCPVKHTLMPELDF
Target sequence (Q8WTS1 whole entry, looked up): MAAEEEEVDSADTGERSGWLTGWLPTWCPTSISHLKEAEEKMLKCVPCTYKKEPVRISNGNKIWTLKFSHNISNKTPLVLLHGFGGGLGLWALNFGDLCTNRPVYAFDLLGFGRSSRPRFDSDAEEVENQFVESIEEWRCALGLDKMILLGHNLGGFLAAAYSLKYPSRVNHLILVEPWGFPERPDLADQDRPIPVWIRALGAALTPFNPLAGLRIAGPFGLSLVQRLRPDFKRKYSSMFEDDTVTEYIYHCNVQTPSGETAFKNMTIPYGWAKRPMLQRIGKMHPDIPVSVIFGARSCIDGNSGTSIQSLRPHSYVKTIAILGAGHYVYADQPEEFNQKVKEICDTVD
PRMT1 FP inh: PRMT1 methyltransferase inhibitors, primary screen, biochemical, fluorescence polarization; Protein arginine N-methyltransferase 1 (Homo sapiens), Q99873; recombinant PRMT1, activity-based probe fluorescence polarization; inhibition, % at 2.79 µM; 370,000 compounds, 1.3% hits; AID 652257, 2013;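 active = inhibition above about 21% made by adding two undisclosed values, limit read from the data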
ABHD5 PLIN5 conf: ABHD5-PLIN5 interaction inhibitors, confirmation, biochemical, luminescence. 2,200 compounds, 67% hits. AID 651612, 2012. inhibition, % at 4 µM. shares compounds with ABHD5-PLIN5 inh; in the data active = inhibition above about 23%;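 also: 0% = DMSO vehicle wells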
HNF4 counter: HNF4 dimerization inhibitors, counter-screen for ABHD5-PLIN5 interaction inhibitor project, biochemical, split-luciferase complementation, luminescence; shares compounds with ABHD5-PLIN5 inh; inhibition, % at 4 µM; 2,200 compounds, 77% hits;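 active = mean inhibition across replicate wells exceeding the computed hit threshold, cut at about 13% in these data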;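 also: light from luciferase halves that rejoin when HNF4 fusion proteins dimerize; 0% = DMSO only wells and the 100% control is not given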
* marks the source's active call; other numbers are inactive results; nt = no result given. The list is not random: actives were taken first. Their share in the collection is about 2.9%.

SMILES | HCV NS3 hel inh | APOBEC3A inh | core dimer inh | A3G deaminase | ABHD5-PLIN5 inh | PRMT1 FP inh | ABHD5 PLIN5 conf | HNF4 counter
O=C(O)CCc1ccc(-c2ccc(Cl)cc2)o1 | 1 | 0 | -14 | -2 | 43* | 19 | -2 | 10
Cc1ccc(CN(C)C(=O)CCc2nc3sc4c(c3c(=O)[nH]2)CCCC4)o1 | 2 | 2 | 17 | -3 | 32* | 17 | 17 | 29*
CCOc1cccc(CNCCO)c1OCc1ccc(Cl)cc1 | -18 | -6 | -10 | -7 | 5 | -1 | nt | nt
CN(C)c1ccc(/C=C/C(=O)c2ccc(O)cc2)cc1 | nt | nt | nt | nt | 5 | -18 | nt | nt
C#CC(=O)N(c1ccc(OC)cc1OC)C(C(=O)NC1CCCC1)c1cccs1 (centres undefined) | 8 | 0 | 10 | -5 | 28* | 0 | 40* | 38*
COc1ccccc1N1CCN(Cc2cc(Br)c(O)c3ncccc23)CC1 | 19 | -4 | -9 | -3 | 25* | 4 | 14 | 14*
O=C(NNc1nc2ccccc2s1)Nc1ccc(F)cc1 | -7 | -7 | 2 | 3 | -1 | -2 | nt | nt
CC[C@H](C)/C=C(C)/C=C/c1cc2c(cn1)C(=O)[C@@](C)(OC(C)=O)C(O)=C2Cl | nt | nt | nt | nt | 4 | 9 | nt | nt
Cc1ccc2sc(N3CCN(CCNC(=O)c4ccco4)CC3)nc2c1C | nt | -2 | -2 | -4 | 12 | 0 | nt | nt
CCc1ccc(CCNC(=O)OC2CC3CC2[C@H]2CCCCN2[C@H]3Cc2ccccc2)cc1 (some centres undefined) | nt | nt | nt | nt | nt | 0 | nt | nt
CN(C)c1cccc(C(=O)NCCCSc2ccccc2)c1 | -3 | 2 | -1 | -3 | 9 | -1 | nt | nt
Cc1noc(C)c1S(=O)(=O)Nc1ccc2c(c1)CC(=O)N([C@H](C)CO)C[C@H](C)[C@@H](CN(C)CC1CC1)O2 | nt | -3 | nt | -7 | -5 | -1 | nt | nt
NC1=NC(=O)/C(=C/c2ccc(Cl)cc2Cl)S1 | 0 | 3 | 1 | 2 | 3 | 1 | nt | nt
COC(=O)C1(C(=O)OC)C(C(=O)c2ccccc2)C1c1ccccc1 (centres undefined) | nt | nt | nt | nt | -3 | 2 | nt | nt
O=C(CC(=O)c1ccccc1)Nc1cccnc1Cl | -19 | -2 | 7 | -7 | 27* | 7 | 13 | 18*
CC(=O)Oc1c(Cl)c(N2CCOCC2)c(OC(C)=O)c2ccccc12 | 1 | 1 | -9 | 1 | 36* | 0 | 79* | 8
Cc1ccc(C(=O)N/C(=C\c2ccc(-c3ccc(Br)cc3)o2)C(=O)NCCCN(C)C)cc1 | -61 | -3 | -31 | -4 | 36* | 1 | 21 | 2
Cc1ccc(S(=O)(=O)N2CCCCC2)cc1NC(=O)Cn1ncc(Cl)c(Cl)c1=O | nt | 0 | nt | -8 | 26* | 2 | 23* | 14*
CC(=O)OC(C(=O)Nc1nccs1)c1ccccc1 (centres undefined) | -8 | -3 | -13 | -7 | 1 | 0 | nt | nt
Cc1ccccc1NC(=O)c1nc(S(C)(=O)=O)ncc1Cl | -2 | 1 | 7 | 0 | 38* | 6 | 59* | 85*
O=C(/C=C/c1cccc(O)c1)c1cccnc1 | -5 | -1 | 0 | -1 | 47* | 8 | 70* | 64*
O=c1[nH][nH]c2c1[C@H](c1ccc(F)cc1)O[C@H](C1CCCCC1)C2 | nt | nt | nt | nt | 28* | 1 | 9 | 26*
CSc1ccc(/C=N/NC(=O)CNc2cccc3ccccc23)cc1 | 17 | 3 | 3 | 11 | -6 | 1 | nt | nt
COc1ccc(-c2ccc(C(=O)C3CC3)cc2)cc1 | 1 | -3 | -9 | -9 | 1 | 2 | nt | nt
Cc1ccccc1OCCCN1C(=O)C(=O)c2cccc(C)c21 | -7 | 4 | 6 | 17 | 27* | -3 | 49* | 48*
SMILES | HCV NS3 hel inh | APOBEC3A inh | core dimer inh | A3G deaminase | ABHD5-PLIN5 inh | PRMT1 FP inh | ABHD5 PLIN5 conf | HNF4 counter
Cc1ccc(S(=O)(=O)N2CCSC2C(=O)O)cc1 (centres undefined) | -2 | -2 | 0 | -7 | 1 | 0 | nt | nt
O=C(OCc1cn(Cc2ccc(F)c(F)c2)nn1)N1CCCC1 | nt | nt | nt | nt | nt | -3 | nt | nt
COc1cc(C)cc(C(=O)C=Cc2ccccc2)c1O | nt | nt | nt | nt | 64* | 1 | 95* | 75*
CC(=O)Nc1ccc(C(=O)NCCCSc2ccccc2)cc1 | 4 | -1 | 1 | -5 | 1 | -2 | nt | nt
C=C1C(=O)C2=CC1CCC(=O)C1(C)CCC(OC(C)=O)C(C)(C)C1CC2O (centres undefined) | nt | nt | nt | nt | 44* | 4 | 58* | 92*
O=C(/C=C/Sc1ccccc1)c1ccc(Cl)cc1 | -6 | -2 | 9 | -6 | 38* | 1 | 70* | 47*
C#CCOCCOCCOCCNc1nc(N2CCN(C(=O)CCCCCCCCCCNC(=O)[C@@H]([C@H](C)O)n3cc(C)nn3)CC2)nc(N2CCN(C(=O)CCCCCCCCCCNC(=O)[C@@H]([C@H](C)O)n3cc(C)nn3)CC2)n1 | nt | 5 | 4 | 12 | 40* | 2 | 8 | -13
O=C1CC(c2ccc(Cl)cc2)Oc2ccc(Cl)cc21 (centres undefined) | nt | nt | nt | nt | 23* | 0 | 62* | 33*
COC(=O)[C@]12C[C@H](CC(=O)NCc3ccc(C)o3)C(=O)N(Cc3ccccc3)C1=C[C@H](C(C)(C)C)O[C@@H]2C | nt | nt | nt | nt | nt | 12 | nt | nt
O=C(COC(=O)C1CC1)NCCc1ccc(Cl)cc1 | nt | 14 | nt | -9 | -4 | -2 | nt | nt
Cc1ccc(O)c(C(=O)C=Cc2ccccc2)c1 | nt | nt | nt | nt | 41* | -2 | 88* | 55*
OC(c1ccccc1)(c1ccccc1)C1CCN(CCCOc2cccc(Cl)c2)CC1 | nt | nt | nt | nt | nt | 4 | nt | nt
COC(=O)C(Cc1ccccc1)NC(=O)c1cc(=O)[nH]c2ccccc12 (centres undefined) | 7 | -3 | 4 | -5 | 7 | 7 | nt | nt
